In ChEMBL document CHEMBL2163205 (J Med Chem, 2012):
In brackets after ≈: the same amount, converted by molar mass. Activity calls are given as the source filed them. The calls are words filed in the database; no cut-off is given here.

Key:
Cathepsin S = Cathepsin S (Homo sapiens, UniProt P25774); test: Inhibition of human recombinant CatS assessed as suppression of enzyme-mediated Z-Val-Val-Arg-AMC cleavage by QFRET assay
Outline: (§1)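 Recombinant human Cat S at 0.5 nM final was preincubated with compound for 30 min at room temperature. Z-Val-Val-Arg-AMC (100 μM final) was added in potassium phosphate buffer, pH 6.4, incubated 1 h, then stopped with acetic acid. AMC fluorescence read at ex 360/em 425 nm; IC50 by nonlinear regression.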

[1] = Lipophilicity, log D of the compound at pH 7.4; conditions: buffer
Cathepsin K [2] = target: T1, Cathepsin K (Homo sapiens, UniProt P43235); test: Inhibition of human recombinant CatK assessed as suppression of enzyme-mediated Z-Phe-Arg-AMC cleavage incubated for 1 hrs by QFRET assay
T1 sequence (P43235 whole entry): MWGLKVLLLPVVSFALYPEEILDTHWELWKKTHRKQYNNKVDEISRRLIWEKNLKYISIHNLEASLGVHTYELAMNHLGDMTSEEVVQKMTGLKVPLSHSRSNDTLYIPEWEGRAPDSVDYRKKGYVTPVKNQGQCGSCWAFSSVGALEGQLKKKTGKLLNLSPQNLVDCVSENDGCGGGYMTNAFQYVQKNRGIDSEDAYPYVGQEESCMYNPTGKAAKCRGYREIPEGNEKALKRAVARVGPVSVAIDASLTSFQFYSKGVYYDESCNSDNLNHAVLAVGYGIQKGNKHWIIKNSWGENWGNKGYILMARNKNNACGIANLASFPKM

Cathepsin B = Cathepsin B (Homo sapiens, UniProt P07858); test: Inhibition of human recombinant CatB assessed as suppression of enzyme-mediated Z-Arg-Arg-AMC cleavage by QFRET assay
Outline: as §1, with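 “B” for “S”, “Z-Arg-Arg-AMC” for “Z-Val-Val-Arg-AMC”, “Fluorescence” for “AMC fluorescence”, “nm with background correction;” for “nm;”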

[3] = Intrinsic clearance in rat liver microsomes assessed as metabolic turnover
Homo sapiens = species on record: Homo sapiens; test: Selectivity ratio of IC50 for human recombinant CatS to IC50 for human recombinant CatK
Outline: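 Quenched-FRET cleavage assays with in-house recombinant human enzymes at 0.5 nM final. Cat K used 50 μM Z-Phe-Arg-AMC at pH 5.5 (acetate/EDTA). Cat S used 100 μM Z-Val-Val-Arg-AMC at pH 6.4 (potassium phosphate). Compounds were preincubated 30 min at RT, then reacted 1 h, stopped with acetic acid and read at ex 360/em 425 nm. Twelve concentrations; IC50s from variable-slope nonlinear regression; ratio Cat S/Cat K.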

Procathepsin L = Procathepsin L (Homo sapiens, UniProt P07711); test: Inhibition of human recombinant CatL assessed as suppression of enzyme-mediated Z-Phe-Arg-AMC cleavage by QFRET assay
Procathepsin L, sequence (P07711 whole entry): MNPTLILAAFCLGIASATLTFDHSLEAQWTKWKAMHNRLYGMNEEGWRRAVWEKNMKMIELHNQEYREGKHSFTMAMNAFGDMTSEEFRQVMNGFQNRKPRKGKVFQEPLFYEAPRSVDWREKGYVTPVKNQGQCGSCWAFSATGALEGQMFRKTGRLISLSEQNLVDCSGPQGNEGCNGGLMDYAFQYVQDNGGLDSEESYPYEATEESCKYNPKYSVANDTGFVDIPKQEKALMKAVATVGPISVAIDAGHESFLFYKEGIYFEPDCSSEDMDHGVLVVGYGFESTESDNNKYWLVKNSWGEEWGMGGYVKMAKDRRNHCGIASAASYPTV
Outline: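 Recombinant human Cat L at 0.1 nM final was preincubated with compound for 30 min, then Z-Phe-Arg-AMC (10 μM final) was added. QFRET cleavage was run 1 h at room temperature and stopped with acetic acid. Fluorescence read at ex 360/em 425 nm; IC50 by variable-slope nonlinear regression.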

[4] = Intrinsic clearance in human liver microsomes assessed as metabolic turnover
[5] = Aqueous solubility of the compound at pH 7.4; conditions: buffer
[6] = Fraction unbound in human serum; format: ADME, cell-free
Outline: (§2)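 Serum or plasma protein binding reported as percentage free. Each value is the mean of at least n = 2 experiments.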

[7] = Oral bioavailability in Alderley Park Han Wistar rat at 2.0 mg/kg administered as single dose; format: ADME, organism-based; conditions: in vivo
Outline: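 Fed male Alderley Park Han Wistar rats dosed po at 2.0 mg/kg as a suspension in 5% DMSO/95% HPMC/TWEEN; iv reference dose 2.0 mg/kg in 40% DMA/water. Single doses, at least two experiments of two animals each.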

[8] = Oral bioavailability in Beagle dog at 1.0 mg/kg administered as single dose; conditions: in vivo
[9] = Half life in Alderley Park Han Wistar rat at 2.0 mg/kg, iv administered as single dose; conditions: in vivo
[10] = Intrinsic clearance in human hepatocytes assessed as metabolic turnover measured per 10^6 cells
[11] = Volume of distribution at steady state in Alderley Park Han Wistar rat at 2.0 mg/kg, po and 2.0 mg/kg, iv administered as single dose; format: ADME, organism-based; conditions: in vivo, read-out: Vdss
Outline: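 Male Alderley Park Han Wistar rats, fed. Given single iv dose of 2.0 mg/kg as a solution in 40% DMA/water and single po dose of 2.0 mg/kg as a suspension in 5% DMSO/95% HPMC/TWEEN. At least two experiments, each with two animals.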

[12] = Fraction unbound in rat serum; format: ADME, cell-free; outline: as §2
[13] = Volume of distribution at steady state in Beagle dog at 1.0 mg/kg, po and 1.0 mg/kg, iv administered as single dose; format: ADME, organism-based, Canis lupus familiaris; conditions: in vivo, read-out: Vdss
Outline: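 Beagle dogs, fasted. Given single iv dose of 1.0 mg/kg as a solution in 10% DMSO/90% Sorensons and single po dose of 1.0 mg/kg as a suspension in 5% DMSO/95% HPMC/TWEEN. At least two experiments, each with two animals.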

in vivo [14] = conditions: Beagle, dog, plasma, iv, 1 mg/kg
[15] = Intrinsic clearance in dog hepatocytes assessed as metabolic turnover measured per 10^6 cells
[16] = Fraction unbound in dog serum; format: ADME, cell-free, Canis lupus familiaris; outline: as §2
[17] = Intrinsic clearance in rat hepatocytes assessed as metabolic turnover measured per 10^6 cells; format: ADME, cell-based, Hepatocyte
Outline: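 Intrinsic clearance from in vitro hepatocyte incubation, expressed in μL/min/10⁶ cells. Each value is the mean of at least n = 2 experiments.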

[18] = Half life in Beagle dog at 1.0 mg/kg, iv administered as single dose; conditions: in vivo
in vivo [19] = conditions: Alderley Park Han Wistar, rat, plasma, iv, 2 mg/kg
[20] = Fraction unbound at serum; format: ADME, cell-free; outline: as §2
Canis familiaris = test: In-vivo inhibition of CatK in orally dosed Alderley Park Beagle dog assessed as reduction in CTX-1 level at 0.1 to 2 mg/kg, po qd by ELISA; format: functional, organism-based; conditions: Canis lupus familiaris
Outline: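 Male Alderley Park Beagles (12−14 months, 14−17 kg) gavaged at 0.1, 0.3 or 2.0 mg/kg in 5% DMSO + 95% HPMC/Tween, 5 mL/kg, with dosing started at the same time of day. Jugular blood was clotted ≥1 h at room temperature and serum spun down. Serum CTX-1 was measured by CrossLaps ELISA; points are mean n = 2.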

Cathepsin K [21] = target: T2, Cathepsin K (Canis lupus familiaris, UniProt Q3ZKN1); test: Inhibition of dog recombinant CatK assessed as suppression of enzyme-mediated Z-Phe-Arg-AMC cleavage by QFRET assay
T2 sequence (Q3ZKN1 whole entry): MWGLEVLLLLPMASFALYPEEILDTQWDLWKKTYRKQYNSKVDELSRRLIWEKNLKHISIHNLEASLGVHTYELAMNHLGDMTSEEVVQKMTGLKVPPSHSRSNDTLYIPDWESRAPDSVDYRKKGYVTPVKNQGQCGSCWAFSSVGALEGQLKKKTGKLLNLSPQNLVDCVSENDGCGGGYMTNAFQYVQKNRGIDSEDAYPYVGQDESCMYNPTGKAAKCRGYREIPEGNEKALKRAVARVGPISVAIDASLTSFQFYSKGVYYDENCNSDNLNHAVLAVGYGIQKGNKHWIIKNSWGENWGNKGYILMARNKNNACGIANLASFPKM
Outline: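 Recombinant dog Cat K at 0.5 nM final was preincubated with compound for 30 min at room temperature. Z-Phe-Arg-AMC (15 μM final) was added in sodium acetate buffer, pH 5.5, and incubated 1 h at room temperature in the dark, then stopped with 7.5% acetic acid. Fluorescence read at ex 360/em 425 nm; IC50 by nonlinear regression.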

Cathepsin S, sequence (P25774 whole entry): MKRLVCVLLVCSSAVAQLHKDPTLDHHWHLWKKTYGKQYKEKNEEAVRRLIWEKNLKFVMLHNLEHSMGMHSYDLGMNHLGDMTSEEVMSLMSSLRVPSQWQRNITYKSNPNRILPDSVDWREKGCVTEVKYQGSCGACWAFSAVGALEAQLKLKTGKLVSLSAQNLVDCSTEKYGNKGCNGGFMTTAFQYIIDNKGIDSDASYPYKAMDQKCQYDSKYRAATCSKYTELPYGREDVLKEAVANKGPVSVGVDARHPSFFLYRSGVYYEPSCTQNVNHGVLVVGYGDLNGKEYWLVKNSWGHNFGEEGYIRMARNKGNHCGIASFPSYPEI

| Structure (SMILES) | IC50 (Cathepsin S) | logD [1] | IC50 (Cathepsin K [2]) | IC50 (Cathepsin B) | microsomal CLint [3] | IC50 (Procathepsin L; read-out: IC50) | microsomal CLint [4] | solubility [5] | fraction unbound [6] | bioavailability [7] | bioavailability [8] | Vd [11] | fraction unbound [12] | Vd [13] | fraction unbound [16] | hepatocyte CLint [17] | IC50 (Procathepsin L) | also measured |
| --- | --- | --- | --- | --- | --- | --- | --- | --- | --- | --- | --- | --- | --- | --- | --- | --- | --- | --- |
| CN(C)C(=O)[C@@H]1CCCC[C@H]1C(=O)NCC#N | 3700 nM | < 0.5 | 257 nM | 9820 nM | < 2 µL/min/mg | > 40000 nM | 5.1 µL/min/mg | > 4600 µM |  |  |  |  |  |  |  |  |  | Ratio IC50 (Homo sapiens): 14 |
| N#CC1(NC(=O)[C@@H]2CCCC[C@H]2C(=O)N2CCc3[nH]c4ccc(F)cc4c3C2)CC1 | > 4000 nM | 3 | < 1 nM | 3520 nM | > 250 µL/min/mg | > 40000 nM | 41 µL/min/mg | 580 µM (≈ 237 µg/mL) | 0.14 | 3.8% | 82% | 2.3 L/kg | 0.16 | 1.2 L/kg | 0.13 | 126 µL/min/1e6 cells |  | half-life [9]: 0.6 h; hepatocyte CLint [10]: < 2.5 µL/min/1e6 cells; clearance (in vivo [14]): 10 mL/min/kg; hepatocyte CLint [15]: 6.7 µL/min/1e6 cells; half-life [18]: 1.8 h; clearance (in vivo [19]): 63 mL/min/kg |
| CN1CCN(C(=O)[C@@H]2CCCC[C@H]2C(=O)NCC#N)CC1 | 2070 nM | -0.1 | 37 nM | 7630 nM |  | > 40000 nM | 7.9 µL/min/mg | 3560 µM (≈ 1040 µg/mL) |  |  |  |  |  |  |  | < 2 µL/min/1e6 cells |  |  |
| COc1ccc2[nH]c3c(c2c1)CN(C(=O)[C@@H]1CCCC[C@H]1C(=O)NC1(C#N)CC1)CC3 | > 4000 nM | 2.4 |  | > 2900 nM |  |  | 29 µL/min/mg | 822 µM (≈ 346 µg/mL) |  |  |  |  |  |  |  | 20 µL/min/1e6 cells | Not Active |  |
| N#CC1(NC(=O)[C@@H]2CCCC[C@H]2C(=O)N2CCc3[nH]c4ccccc4c3C2)CC1 | > 4000 nM | 2.7 | 1 nM | > 2900 nM | 143 µL/min/mg |  | 26 µL/min/mg | 910 µM (≈ 355 µg/mL) |  | 8.2% |  |  |  |  |  |  | Not Active | fraction unbound [20]: 0.23 |
| CS(=O)(=O)c1ccc2[nH]c3c(c2c1)CN(C(=O)[C@@H]1CCCC[C@H]1C(=O)NC1(C#N)CC1)CC3 | > 4000 nM |  |  | > 2900 nM |  |  | 14 µL/min/mg | 193 µM (≈ 90.4 µg/mL) |  |  |  |  |  |  |  | 3.5 µL/min/1e6 cells | Not Active |  |
| N#CC1(NC(=O)[C@@H]2CCCC[C@H]2C(=O)N2CCc3oc4ccccc4c3C2)CC1 |  | 3 | 25 nM |  | > 350 µL/min/mg |  |  | 580 µM (≈ 227 µg/mL) |  | 0% |  |  |  |  |  |  |  | fraction unbound [20]: 0.12 |
| N#CC1(NC(=O)[C@@H]2CCCC[C@H]2C(=O)N2CCc3[nH]c4ncccc4c3C2)CC1 | > 4000 nM | 2.1 | 1 nM | > 2900 nM |  |  |  | 1500 µM (≈ 587 µg/mL) | 0.33 | 12% | 59% | 1.6 L/kg | 0.42 | 0.9 L/kg | 0.38 |  | Not Active |  |
| COc1cccc2c3c([nH]c12)CCN(C(=O)[C@@H]1CCCC[C@H]1C(=O)NC1(C#N)CC1)C3 | > 4000 nM | 2.7 | < 1 nM | > 2900 nM | 67 µL/min/mg |  | 16 µL/min/mg |  | 0.17 | 28% | 65% | 2.3 L/kg | 0.17 | 1.7 L/kg | 0.22 |  | Not Active | half-life [9]: 1 h; hepatocyte CLint [10]: 5.3 µL/min/1e6 cells; inhibition (Canis familiaris): Active; IC50 (Cathepsin K [21]): 0.8 nM; clearance (in vivo [14]): 10 mL/min/kg; hepatocyte CLint [15]: 2.5 µL/min/1e6 cells; half-life [18]: 1.5 h; clearance (in vivo [19]): 53 mL/min/kg |
| N#Cc1cccc2c3c([nH]c12)CCN(C(=O)[C@@H]1CCCC[C@H]1C(=O)NC1(C#N)CC1)C3 | > 4000 nM | 2.5 | 2 nM | > 2900 nM | 80 µL/min/mg |  | 34 µL/min/mg | 400 µM (≈ 166 µg/mL) |  |  |  |  |  |  |  |  | Not Active |  |
